Only some compounds are listed: those with a hit (about 1.6% of all), similar ones and a draw of the others.
FLuc act counter: firefly luciferase counter-screen for stimulation assays. P08659. ATPlite luciferase biochemical, luminescence, 10 min; 0 = ATP-free wells, 1 = DMSO control. activation factor at 10 µM. 200,000 tested, under 10 active. AID 1027;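 active = luciferase activation factor, scaled between plate controls, of at least 2 with compound at 10 µM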
Target sequence (P08659 whole entry, looked up): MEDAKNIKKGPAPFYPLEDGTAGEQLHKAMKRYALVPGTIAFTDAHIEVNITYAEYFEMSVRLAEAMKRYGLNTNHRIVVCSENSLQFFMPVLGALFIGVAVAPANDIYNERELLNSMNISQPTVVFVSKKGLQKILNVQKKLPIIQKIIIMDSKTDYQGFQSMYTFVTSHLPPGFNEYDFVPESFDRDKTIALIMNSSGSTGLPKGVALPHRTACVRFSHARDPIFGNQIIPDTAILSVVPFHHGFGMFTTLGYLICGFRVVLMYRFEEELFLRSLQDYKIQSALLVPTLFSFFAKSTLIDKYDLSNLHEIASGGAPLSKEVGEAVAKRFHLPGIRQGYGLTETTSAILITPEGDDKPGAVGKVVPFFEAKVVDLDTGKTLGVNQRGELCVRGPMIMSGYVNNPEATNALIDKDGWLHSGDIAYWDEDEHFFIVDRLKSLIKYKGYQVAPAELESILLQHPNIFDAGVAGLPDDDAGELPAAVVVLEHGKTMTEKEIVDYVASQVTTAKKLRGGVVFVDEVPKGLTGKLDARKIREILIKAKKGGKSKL
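System: luciferase plus luciferin reagent, cell-free; medium: PBS as buffer for the ATP substrate; dosing: test compounds dosed from 2 mM stocks in 100% DMSO; timing: 10 min post-reagent at room temperature; measured by: luminescence measurement of luciferase light output; evaluation: luciferase activation, seen as luminescence increase over controls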
TRAIL sens C8: caspase-8 TRAIL sensitization; NB7+C8 cells + TRAIL, ATPlite viability luminescence; inhibition (viability loss, TRAIL sensitization), % at 10 µM; hit rate 1% among 360,000; AID 624354;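 active = compounds causing at least 50% loss of cell viability in the single-dose screen, relative to plate controls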
PPC-1+TRAIL kill: PPC-1 cancer cell killing with TRAIL present | PPC-1 cells + TRAIL, ATPLite viability luminescence | cell killing (% activity), % at 4 µM or 5 µM | hit rate 0.41% among 220,000;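 active = cell killing above 50% in the first pass at 4 µM, then a duplicate retest at 5 µM averaging 50% or more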
FLuc inhib CS: inhibits firefly luciferase, flagging false hits in luciferase inhibition screens | P08659 | ATPLite firefly luciferase biochemical luminescence, 10 min | inhibition, % at 10 µM | hit rate 1.5% among 200,000;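 active = inhibition above about 50% when tested at 10 µM, limit read from the data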
PPC1 cytotox: PPC-1 cell cytotoxicity | cytotoxicity, % at 5 µM | hit rate 50% among 1,200 | PPC-1 viability, ATPlite luminescence, overnight | shares compounds with PPC-1+TRAIL kill;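 active = reconfirmed compounds whose average cytotoxicity reaches 50% or more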
Large screens that a line does not name were inactive (follow-up assays come after a bar, where shown).

Cc1[nH]n(-c2ccccc2)c(=O)c1/C=N/Nc1nncc(-c2ccccc2)n1	TRAIL sens C8 57.5, PPC-1+TRAIL kill 62.6, FLuc inhib CS 85.1 | PPC1 cytotox 57.8
CCc1ccc(Nc2nnc(SCC(=O)NC(=O)c3cccn3C)s2)cc1	none | PPC1 cytotox inactive
COc1ccc(-c2cn3c4c(sc3n2)CCCC4)cc1	TRAIL sens C8 79.4, PPC-1+TRAIL kill 76.0, FLuc inhib CS 91.1 | PPC1 cytotox 73.8
COc1ccccc1Nc1nn2c(=O)c3ccc(C(=O)N4CCCC(C)C4)cc3nc2s1 (configuration not stated)	none (no result: FLuc act counter, PPC-1+TRAIL kill, FLuc inhib CS)
COc1ccc(C(=O)Nc2ccccc2C(=O)Nc2ccccc2)cc1	none (no result: FLuc act counter, PPC-1+TRAIL kill, FLuc inhib CS)
COc1ccc(CCCNC(=O)C2Cc3c(-c4cccc(C(C)=O)c4)ccnc3O2)cc1 (configuration not stated)	none (no result: FLuc act counter, PPC-1+TRAIL kill, FLuc inhib CS)
Cc1ccc(NN2C(=O)C=C(c3ccc(Cl)cc3)C2=O)cc1	none | PPC1 cytotox inactive
NC(=O)c1ccccc1N/C=C/C(=O)c1ccc(Cl)cc1	TRAIL sens C8 87.8, PPC-1+TRAIL kill 84.0, FLuc inhib CS 93.5 | PPC1 cytotox 84.0
COc1ccc(-c2nc3ccccc3s2)cc1O	TRAIL sens C8 82.5, PPC-1+TRAIL kill 82.7, FLuc inhib CS 91.2 | PPC1 cytotox 83.6
COc1cc2ccccc2cc1C(=O)Nc1cccnc1	none | PPC1 cytotox inactive
Cc1cc(C)nc(N2CCCC(C(=O)NCc3ccccc3F)C2)n1 (configuration not stated)	none
COc1cc(SC)ccc1C(=O)Nc1cc(C)c(OCC(=O)N2CCOCC2)c(C)c1	none (no result: FLuc act counter, PPC-1+TRAIL kill, FLuc inhib CS)
COc1cc(-c2ccc3cc(OC)c(OC)c(OC)c3c2)cc(OC)c1OC	none (no result: FLuc act counter, PPC-1+TRAIL kill, FLuc inhib CS)
O=C(c1ccco1)N1CCN(c2nc(C3CC3)nc3c2nnn3Cc2ccccc2Cl)CC1	none | PPC1 cytotox inactive
COc1ccc(/C=C/C(=O)NC(=S)NNC(=O)Cc2cccs2)cc1	none | PPC1 cytotox inactive
O=c1c2c(-c3ccccc3)csc2nc2c3ccccc3c(NCCN3CCOCC3)nn12	TRAIL sens C8 72 | PPC1 cytotox inactive
CCN(CC)C(=O)CSc1ncnc2c(-c3cccs3)nsc12	none | PPC1 cytotox inactive
COc1ccc2nc(SCC(C)=O)c(C#N)cc2c1	none | PPC1 cytotox inactive
COc1ccc(C(=O)Nc2cnccn2)cc1[N+](=O)[O-]	none (no result: FLuc act counter, PPC-1+TRAIL kill, FLuc inhib CS)
O=C(Nc1ccc2c(c1)OCCO2)c1cncc(Br)c1	FLuc inhib CS 65 | PPC1 cytotox inactive
Cc1ccc(N2C(=O)c3ccccc3C2O)nc1 (configuration not stated)	PPC-1+TRAIL kill 53.5, FLuc inhib CS 79.9 (no result: TRAIL sens C8) | PPC1 cytotox 54.1
O=C(O)c1ccccc1-c1ccccc1C(=O)Nc1ccc2c(c1)CCC2	none (no result: FLuc act counter, PPC-1+TRAIL kill, FLuc inhib CS)
Cc1ccc2sc(NC(=O)CSc3nc(C)cc(C)c3C#N)nc2c1	TRAIL sens C8 70, PPC-1+TRAIL kill 65 | PPC1 cytotox 62
CN1C(=O)N(CC(=O)Nc2ccc3c(c2)OCO3)C(=O)C12CCCCC2	none (no result: FLuc act counter, PPC-1+TRAIL kill, FLuc inhib CS)
Cc1ccc(N/C=C/C(=O)c2cccs2)cc1C	TRAIL sens C8 78, PPC-1+TRAIL kill 71, FLuc inhib CS 94 | PPC1 cytotox 71
NCCCC[C@@H](C(=O)N1CCNCC1)n1cc([C@@H](N)CO)nn1	none
Cc1nc(SCC(=O)Nc2nc3ccccc3s2)c(C#N)c(C)c1C	TRAIL sens C8 95, PPC-1+TRAIL kill 96 | PPC1 cytotox 96
O=C(/C=C/c1ccc(O)cc1)c1ccc(NC2=C(N3CCCCC3)C(=O)c3ccccc3C2=O)cc1	PPC-1+TRAIL kill 70 | PPC1 cytotox 58
Cc1ccc(NC(=O)c2ccc3c(c2)OCCO3)cc1	TRAIL sens C8 67, PPC-1+TRAIL kill 56, FLuc inhib CS 89 | PPC1 cytotox 56
Cn1cc(CC(=O)N2CCN(c3ccc(Cl)cc3)CC2)c2ccccc21	none | PPC1 cytotox inactive
O=C(NCc1ccccc1)c1cc(C2COCCN2C(=O)C2CC2)on1 (configuration not stated)	none (no result: FLuc act counter, PPC-1+TRAIL kill, FLuc inhib CS)
N#Cc1ccccc1CCN1C(=O)c2ccccc2C1=O	none (no result: FLuc act counter, PPC-1+TRAIL kill, FLuc inhib CS)
O=C(Nc1ccccc1Cl)c1ccccc1Cc1ccccc1	none
CN(C)c1ccc(/C=N/N2C(=O)c3ccccc3C2=O)cc1	none (no result: FLuc act counter, FLuc inhib CS)
CN1CCN(c2ccc(NC(=O)c3ccco3)cc2Cl)CC1	none (no result: FLuc act counter, PPC-1+TRAIL kill, FLuc inhib CS)
COc1cccc(-c2nc3ccccc3s2)c1O	TRAIL sens C8 73.4, PPC-1+TRAIL kill 61.3, FLuc inhib CS 86.6 | PPC1 cytotox 64.2

Screens from PubChem BioAssay.
